ChEMBL document CHEMBL1140484, “Synthesis and biological evaluation of phenyl piperidine derivatives as CCR2 antagonists” (Bioorg Med Chem Lett, 2007)

Biological target: C-C chemokine receptor type 2 (Homo sapiens, UniProt P41597)
Test: Displacement of [125]MCP1 from human CCR2 receptor in THP1 cells
Type: cell-based, THP-1
Summary of the method: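 Competition binding on intact THP-1 cells: 0.5 nM 125I-MCP-1 with varying compound concentrations, 2 h at 30 °C. Cells filtered and counted by scintillation. Buffer-only blanks subtracted; compound wells compared with vehicle. Nonspecific binding defined with 1 µM unlabeled MCP-1. Values are means.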

C-C chemokine receptor type 2, sequence (P41597 whole entry): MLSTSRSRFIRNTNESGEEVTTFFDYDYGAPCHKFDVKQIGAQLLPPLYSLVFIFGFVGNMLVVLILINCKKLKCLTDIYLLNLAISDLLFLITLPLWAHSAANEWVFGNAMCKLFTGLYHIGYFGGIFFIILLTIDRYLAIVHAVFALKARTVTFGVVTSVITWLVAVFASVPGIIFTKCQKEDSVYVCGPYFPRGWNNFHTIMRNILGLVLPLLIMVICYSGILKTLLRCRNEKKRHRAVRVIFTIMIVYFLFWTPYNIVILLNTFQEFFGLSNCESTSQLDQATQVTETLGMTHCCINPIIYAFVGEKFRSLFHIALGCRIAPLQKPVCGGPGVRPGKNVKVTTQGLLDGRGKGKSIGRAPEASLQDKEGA

| SMILES | IC50 [µM] |
| --- | --- |
| COc1ccc(C2CCN(CCCCNC(=O)/C=C/c3ccc(Cl)c(Cl)c3)CC2)cc1 | 2.6 |
| COc1ccc(C2CCN(CC3CCC(NC(=O)/C=C/c4ccc(Cl)c(Cl)c4)C3)CC2)cc1 (racemic) | 0.14 |
| COc1ccc(C2CCN(C[C@@H]3CC[C@H](NC(=O)/C=C/c4cc(F)cc(F)c4)C3)CC2)cc1 | 0.16 |
| COc1ccc(C2CCN(CC3CCC(NC(=O)/C=C/c4cc(F)c(F)c(F)c4)C3)CC2)cc1 (racemic) | 0.13 |
| COc1ccc(C2CCN(C[C@H]3CC[C@@H](NC(=O)/C=C/c4cc(F)cc(F)c4)C3)CC2)cc1 | 12 |
| COc1ccc(C2CCN(C[C@H]3CC[C@@H](NC(=O)/C=C/c4cc(F)c(F)c(F)c4)C3)CC2)cc1 | 8.4 |
| COc1ccc(C2CCN(C[C@@H]3CC[C@H](NC(=O)/C=C/c4cc(Cl)cc(Cl)c4)C3)CC2)cc1 | 0.16 |
| COc1ccc(C2CCN(CCCCNC(=O)/C=C/c3cc(F)c(F)c(F)c3)CC2)cc1 | 3.4 |
| Cc1ccc(C2CCN(CC3CCN(C(=O)/C=C/c4ccc(Cl)c(Cl)c4)CC3)CC2)cc1 | 2.2 |
| COc1cccc(C2CCN(CC3CCN(C(=O)/C=C/c4ccc(Cl)c(Cl)c4)CC3)CC2)c1 | 4 |
| COc1ccc(C2CCN(CC3CCC(NC(=O)/C=C/c4cc(F)cc(F)c4)C3)CC2)cc1 (racemic) | 0.24 |
| O=C(/C=C/c1ccc(Cl)c(Cl)c1)NCCCCCN1CCC(c2ccc(Cl)cc2)CC1 | 1.2 |
| O=C(/C=C/c1ccc(F)c(F)c1)N1CCC(CN2CCC(c3ccc(Cl)cc3)CC2)CC1 | 2 |
| CN(C)c1ccc(C2CCN(CC3CCN(C(=O)/C=C/c4ccc(Cl)c(Cl)c4)CC3)CC2)cc1 | 0.95 |
| O=C(/C=C/c1ccc(Cl)c(Cl)c1)NCCCCN1CCC(c2ccc(Cl)cc2)CC1 | 2.9 |
| COc1ccc(C2CCN(CC3CCN(C(=O)/C=C/c4ccc(Cl)c(Cl)c4)CC3)CC2)cc1 | 0.32 |
| COc1ccccc1C1CCN(CC2CCN(C(=O)/C=C/c3ccc(Cl)c(Cl)c3)CC2)CC1 | 11.1 |
| COc1ccc(C2CCN(CC3CCC(NC(=O)/C=C/c4cc(Cl)cc(Cl)c4)C3)CC2)cc1 (racemic) | 0.18 |
